Screening data as filed in PubChem BioAssay.
D1 mod = allosteric modulators of human D1 dopamine receptor; P21728; HEK293 D1, CRE-luciferase, dopamine EC30 potentiation; actives deviate in either direction; B-score at 10 µM; 5.9% of 58,000 active; AID 641;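 active = luminescence count or its row- and column-corrected plate score outside the 99.7% band of the plate's sample wells, on either side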
JNK3 inh = inhibitors of human JNK3 kinase; AID 746; inhibition, % at 8 µM; P53779; 0.61% of 60,000 active; purified JNK3 kinase activity, HTS; in the data active = inhibition above about 17%;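 also: 0% = DMSO and 100% = reference inhibitor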
Target sequence (P53779 whole entry, looked up): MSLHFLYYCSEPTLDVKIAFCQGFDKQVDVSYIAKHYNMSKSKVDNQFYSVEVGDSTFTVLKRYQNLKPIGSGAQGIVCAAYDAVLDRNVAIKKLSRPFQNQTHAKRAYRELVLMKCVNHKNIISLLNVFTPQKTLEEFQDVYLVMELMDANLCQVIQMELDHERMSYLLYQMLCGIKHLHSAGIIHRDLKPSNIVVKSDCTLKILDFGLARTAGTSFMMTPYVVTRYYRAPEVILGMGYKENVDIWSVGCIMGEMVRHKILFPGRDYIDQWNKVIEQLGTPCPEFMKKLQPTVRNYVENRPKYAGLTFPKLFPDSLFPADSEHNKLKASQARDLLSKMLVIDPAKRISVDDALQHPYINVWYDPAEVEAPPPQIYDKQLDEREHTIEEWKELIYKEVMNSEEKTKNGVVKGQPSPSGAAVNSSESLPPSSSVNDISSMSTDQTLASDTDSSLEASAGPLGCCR
HEK293 NFkB inh = lowers PMA/ionomycin-induced NF-kB signal in HEK293 cells. HEK-293 NF-kB luciferase reporter, luminescence. inhibition, % at 3 µM. 0.21% of 62,000 active;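 active = inhibition above the mean of all tested compounds plus 3 SD, cut at about 40% in these data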;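 also: 0% = stimulated DMSO wells and 100% = 10 µM reference inhibitor 5653914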
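Signal: luciferase luminescence; Material: HEK-293 cells with stable firefly luciferase reporter driven by four HIV NF-kB elements; Probe or stimulus: PMA with ionomycin; Replication: tested once; Times: 1 h compound pretreatment, then 16 h stimulation at 37 °C, 5% CO2; Benchmarks: DMSO and 10 µM reference inhibitor; Evaluation: per-plate % inhibition versus controls.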
RORa activator = RORA (human) activation | P35398 | CHO-K1 Gal4-RORA LBD luciferase reporter, luminescence; percent increase over mock-subtracted basal signal | activation, % at 10 µM | 1.5% of 65,000 active | AID 560;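 active = activation above the mean of all tested compounds plus 3 SD, cut at about 49% in these data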;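 also: 0% = DMSO-treated RORA cells and 100% = added signal equal to DMSO minus mock-transfected cells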
SF1 activator = activates the human nuclear receptor SF-1. 1.9% of 65,000 active. CHO-K1 Gal4-SF-1 LBD luciferase reporter; % increase over DMSO SF-1-specific signal. activation, % at 10 µM. AID 522. Q13285;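 active = activation above the mean activation of all tested compounds plus 3 SD, cut at about 50% in these data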
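Test system: transient Gal4-SF-1 LBD reporter, CHO-K1; Amount: 4,000 CHO-K1 cells per well; Doses: 10 µM only; Timing: compound exposure 20 h at 37 °C; Signal: luciferase light emission; Read-out basis: percent activation relative to DMSO median and mock-transfected background; Control set: DMSO negative control and −SF1 background wells; Replicates: one test per compound.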
* hit, by the source's call; x = not tested or not shown. An excerpt weighted towards active compounds, which were near 7.9% of everything screened.

SMILES	D1 mod	JNK3 inh	HEK293 NFkB inh	RORa activator	SF1 activator
COc1ccc(N2CCN(CCNC(=O)c3cccn4c(=O)c5ccc(Cl)cc5nc34)CC2)cc1	-0.81	x	9	-9	2
CCCCCCC(=O)Nc1c(O)c2ccccc2[nH]c1=O	-3.1*	-7	-2	-14	-6
COc1ccccc1OCCOCCn1cnc2ccccc2c1=O	1.5	7	-1	-5	-9
CCSc1oc(-c2ccccc2)nc1S(=O)(=O)c1ccccc1	1.9	0	10	-28	1
CCOC(=O)c1cc(S(=O)(=O)N2CCN(C(=O)OCC)CC2)cn1C	0.3	2	-8	-12	3
CCc1nnc(NC(=O)C2CCN(c3nc(C)cc(C)n3)CC2)s1	-0.79	-2	19	-8	12
COC(=O)CSc1ccccc1C(=O)OC	0.7	0	13	2	9
COc1ccc2nc(NC(=O)CSc3nnc(-c4ccoc4C)n3C)sc2c1	0.33	7	-7	107*	-7
COc1cc(NC(=O)c2cc3c(C)nc4ccccc4c3o2)cc(OC)c1OC	-4.6*	4	17	-11	5
CCCNC(=O)c1cccc(Cn2nc(C)c(Br)c2C)c1	-1.7*	5	4	-5	-16
Cc1nc(Nc2ncc3c(n2)CC(C)(C)CC3=O)nc2ccccc12	x	2	x	-9	6
COc1ccc(-c2noc(-c3ccccc3C(=O)Nc3cccnc3)n2)cc1OC	2	-2	18	1	-12
CCCCOC(=O)Nc1ccc(C(=O)OC)cc1	0.24	-4	-8	15	44
CN(C)c1ccccc1C(=O)c1ccccc1N(C)C	-0.62	-1	12	79*	78*
O=C(Cc1c(O)c2ccccc2[nH]c1=O)OC1CCCCC1	2.2	-3	12	-27	-4
CCSc1nc2c(cnn2-c2ccc(C)cc2)c(=O)[nH]1	0.7	-9	7	-1	10
CC(C)c1nc2oc3c(NCc4ccccn4)ncnc3c2c2c1COC(C)(C)C2	8.7*	-6	8	-4	-5
CCOc1ccccc1-c1nc(-c2ccc(C)nc2OC)no1	-0.34	x	-34	36	58*
CC(=O)c1sc(NC(=O)c2ccccc2F)nc1C	-5.1*	11	-65	-6	27
CN(C)C(=O)CCc1nc(-c2ccc(C(C)(C)C)cc2)no1	-3	0	16	-82	-83
CCOC(=O)C1=C(C)NC(C)=C(C(=O)OCC)C1C(=O)OCC(=O)N1CCc2ccccc21	-0.15	2	24	-26	-8
NC(=O)C1CCN(c2nc(C3CC3)nc3c2nnn3Cc2ccccc2Cl)CC1	x	x	16	8	-6
CCN(CC)C(=O)CSc1nc2sc(C)c(C)c2c(=O)[nH]1	x	-5	16	0	4
Cc1ccc(S(=O)(=O)N(C)Cc2ccc(-c3nnc4n3CCC4)cc2)cc1	0.21	6	16	-13	7
O=c1c2ccccc2nnn1CSc1ccc2c(c1)OCCO2	-0.41	4	-25	38	77*
SMILES	D1 mod	JNK3 inh	HEK293 NFkB inh	RORa activator	SF1 activator
CC(NC(=O)NC1CCCCC1)C(c1cccs1)N1CCOCC1 (stereo not given)	-0.4	-5	-14	4	-7
CCC(NS(=O)(=O)c1ccc(C)cc1)C(=O)Nc1ccc(NC(C)=O)cc1 (stereo not given)	0.63	2	17	-23	-4
Cc1cc(C(=O)NCCN2CCN(c3cccc(Cl)c3)CC2)n(-c2ccccc2)n1	-3.2*	0	6	6	30
CN(C)c1ccc(NC(=O)Nc2ccc3snnc3c2)cc1	-0.9	-14	14	56*	48
CC(=O)/C=C(\C)NCCNc1c(F)c(F)c(CO)c(F)c1F	x	2	x	-18	-6
c1ccn2cc(CSc3nnc4ccccn34)nc2c1	-1.2	9	-17	57*	58*
CC1(C)OC(=O)N(CCc2ccccc2)C1(C)O (stereo not given)	-4.6	-6	-5	-14	-4
Cn1c(=O)cc(OCC(=O)NCCCN2CCN(c3cccc(Cl)c3)CC2)c2ccccc21	-5.3*	-5	6	-4	10
CCCc1nc(-c2ccc(-c3ccc(F)cc3)cc2)no1	0.0048	6	6	18	53*
N#Cc1nc(COc2cccc(Cl)c2)oc1NCc1ccco1	1.6	1	1	66*	40
CCCc1nnc(NC(=O)CCC(=O)N2CCCCC2CC)s1 (stereo not given)	0.017	-3	11	-15	-3
CC(C)(C)OC(=O)N1CCC(c2c(C(=O)O)cnn2-c2ccccc2)CC1	-1.6	-3	7	18	-6
Cc1ccc2nc(-c3cccc(NC(=O)c4ccc5c(c4)OCCO5)c3)oc2c1	-2.4	-1	27	42	55*
COc1cc(OC)cc(-c2nc3cc(C)ccc3o2)c1	0.067	5	-55	57*	72*
CCN(CC)CCNC(=O)CCCNC(=O)Cn1cnc2sc(C)c(C)c2c1=O	x	-5	12	18	8
O=C(/C=C/Nc1ccc(F)c(Cl)c1)c1ccco1	-0.54	1	-24	62*	55*
Cc1ccc(Cn2c(Sc3nnc(C)s3)nc3c2c(=O)[nH]c(=O)n3C)cc1	2.9	-7	6	16	-4
Clc1cccc(-c2ccc(/C=N/n3cnnc3)o2)c1	-5.1*	4	14	-8	10
c1cn2cc(CSC3CCCCC3)nc2s1	-2.1	6	-20	30	60*
Clc1ccc(SCc2cn3ccsc3n2)cc1	x	-5	x	30	58*
CCOC(=O)c1ccc(NC(=O)NC2CC3CCC(C2)N3Cc2nnnn2C(C)(C)C)cc1 (stereo not given)	-1.5	-1	11	10	6
Cc1cc(C)n2nc(SCC(=O)c3ccc[nH]3)nc2n1	0.67	10	12	-5	-5
Cc1cc(C(=O)CSc2nnc(-c3cccc(F)c3)n2N)c(C)n1Cc1ccc2c(c1)OCO2	-7.8*	-1	16	24	10
CC(C)CCCNc1nc(N2CCOCC2)nc(N2CCOCC2)n1	1.2	1	6	-5	2
Cc1nn(C)c(N)c1C(O)(c1nccn1C)C(F)(F)F (stereo not given)	-0.02	-2	4	12	7
Cc1ccc2cc(C#N)c(SCC(=O)NCC3CCCO3)nc2c1 (stereo not given)	x	4	-3	-9	5
O=C(CSc1ncnc2ccccc12)N1CCCC1	-0.029	7	2	55*	18
COc1nc(Nc2nc3ccccc3c(=O)[nH]2)nc2ccc(C)cc12	-2.7*	2	30	13	-76
Cc1oc(-c2ccccc2Cl)nc1CSCC(=O)N1CCCC1	0.017	-2	87*	0	-6
COc1cc(-c2nc(-c3ccc(C)nc3OC)no2)cc(OC)c1OC	-0.12	-6	13	-11	-15
